The list is not random: actives were taken first. Their share in the collection is about 2.3%.
LGR2 inh = inhibitors of bursicon-induced Drosophila LGR2 receptor cAMP signaling | HEK293 LGR2, CRE-luciferase, bursicon-stimulated, 4 h | inhibition, % at 9.99 µM | actives 0.35% (n = 380,000) | AID 720647;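 active means drop in luminescence signal, shown as inhibition above about 50% in the replicate tests, limit read from the data, passing the limit was not always enough; inconclusive means probably only some replicates passing the limit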;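 further: agonist challenge used bursicon conditioned medium at about half maximal strength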
TROY signal inh = TROY signaling inhibition. inhibition, % at 10 µM. actives 0.98% (n = 360,000). Q293 LMP1-TROYcd NF-kB luciferase reporter, 4 h;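 active means compounds whose plate-normalised and pattern-corrected inhibition of the luciferase reporter signal at the single screening dose is 50% or more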
XiGFP reactiv = activators of X-chromosome reactivation in mouse fibroblasts; XiGFP mouse fibroblasts, % GFP-positive cells imaging, 3 d; cells co-treated with 5-aza-dC sensitizer; scaled so ellipticine positive control = 100%; activation, % at 7.58 µM; actives 0.055% (n = 360,000); AID 743238;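 active means mean normalized replicate activation at least 10% and every replicate at or above 10%; inconclusive means only one of the two criteria met; inactive means mean below 10% and not all replicates reach 10%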;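 further: 0% = median of on-plate neutral control wells and 100% = ellipticine 6 µM median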
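material = 68-5-11 XiGFP fibroblast line | medium = DMEM plus 5-aza-dC sensitizer | schedule = 3 days compound exposure | benchmarks = positive control ellipticine, 6 µM final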
TWEAK-Fn14 inh = TWEAK-Fn14 signaling inhibition; TWEAK-stimulated Fn14 reporter cells, luciferase luminescence, 8 h; inhibition, % at 10 µM; actives 2% (n = 360,000); AID 1159606; in the data active means inhibition above about 50%
EWS-Fli inh = inhibitors of EWS/Fli oncoprotein transcriptional activity; A673 NR0B1-luciferase reporter, viability-normalised; inhibition, % at 12.6 µM; actives 0.67% (n = 350,000); AID 651661;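 active means mean inhibition of at least 50% after viability correction, with every replicate also passing that limit; inconclusive means mean reaches 50% but only one of two replicates passes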;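 further: firefly luciferase signal divided by Alamar Blue viability fluorescence both relative to DMSO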
FN deposition inh = fibronectin deposition inhibition. AH1F fibroblasts, Alexa488-fibronectin deposition fluorescence, overnight. inhibition, % at 12.6 µM. actives 0.086% (n = 350,000). AID 743247;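 active means mean inhibition across replicates of 30% or more, regardless of how many single replicates reach that level; inconclusive means mean under 30% yet at least half of replicates reach 30%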;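 further: positive control wells lacked labelled fibronectin entirely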
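Measured by – fluorescence 485/525 nm · System – AH1F fibroblast monolayer, labelled fibronectin deposition · Amount – 10000 cells per well · Buffer or medium – serum-reduced DMEM (2% serum) · Doses – single dose, pinned · Also added – fluorescent fibronectin at 24 nM final · Schedule – 1 h cell attachment, overnight exposure to compound and label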
* = called active by the depositor; ? = inconclusive; . = not tested or not shown.

SMILES	LGR2 inh	TROY signal inh	XiGFP reactiv	TWEAK-Fn14 inh	EWS-Fli inh	FN deposition inh
COc1ccccc1C(=O)NC(=S)N1CCCc2ccccc21	-30.5	48.6	.	59.4*	-66.2	.
O=C(C(=Cc1ccccc1)CN1CCCCC1)c1ccccc1	94.5*	41.5	1.8	102.0*	57.8*	-5.8
O=C(CN(Cc1ccc(Br)cc1)S(=O)(=O)c1ccccc1)NCc1cccnc1	10.7	0.3	0.4	13.2	-6.1	1.6
Cc1nn(C)c2ncc(C(=O)c3cc(F)ccc3O)cc12	-12.4	-22.6	.	-0.3	.	.
C[C@@H]1CN([C@@H](C)CO)C(=O)c2cccc(NC(=O)Nc3ccc(F)cc3)c2O[C@@H]1CN(C)Cc1ccccc1	-9.7	.	0.0	.	1.0	.
COc1ccc2c3c(n(C)c2c1)[C@H](CO)NCC31CCN(Cc2ccc(F)cc2)CC1	.	.	0.1	.	.	.
CN(C(=O)CN1C(=O)S/C(=C\c2ccccc2Cl)C1=O)C1CCS(=O)(=O)C1 (stereo unspecified)	3.0	-11.4	0.0	58.0*	5.4	-3.3
O=C(NCCC1=CCCCC1)C1CCN(S(=O)(=O)N2CCCC2)CC1	-15.5	6.1	0.0	3.4	0.8	-5.7
CCOC(=O)c1c(C)[nH]c(C(=O)OCC(=O)NC2CCS(=O)(=O)C2)c1C (stereo unspecified)	14.5	.	.	86.8*	.	.
C[C@@H]1CN([C@@H](C)CO)C(=O)c2cc(C#Cc3cccc(F)c3)cnc2O[C@H]1CN(C)C(=O)C1CCC1	-1.0	.	-0.9	.	4.6	.
C(=C\c1ccco1)/c1nc2ccccc2[nH]1	-48.6	-12.5	0.0	1.8	.	6.3
CO[C@@H]1CN(C)C(=O)c2ccc(NC(C)=O)cc2OC[C@@H](C)N(C(=O)c2ccncc2)C[C@@H]1C	10.6	.	0.5	.	-7.7	4.5
COc1ccc(/C=C2/SC(=S)NC2=O)cc1OCc1ccccc1	-7.7	50.9*	0.4	-8.0	7.3	-4.6
COc1ccc(NC(=O)c2nc(S(=O)(=O)Cc3cccc(C)c3)ncc2Cl)c(OC)c1	-22.6	54.4*	0.0	43.7	.	47.5*
Cc1ccccc1NC(=O)/C=C/c1ccc([N+](=O)[O-])s1	.	-34.5	.	95.1*	.	.
Nn1c(=S)[nH]c2sc3c(c2c1=O)CCCC3	5.7	75.3*	-0.1	53.2*	0.0	-0.6
COc1ccc2c3c(n(C)c2c1)[C@@H](CO)N(C(=O)C1CCCC1)CC31CN(C(=O)Nc2cccc(F)c2)C1	1.9	.	0.0	.	11.9	27.6
CCOc1ccccc1N1CCN(C(=O)c2cc3ccccc3cc2OC)CC1	5.6	6.5	0.8	7.1	59.1*	8.8
COc1ccc(S(=O)(=O)Nc2ccc3c(c2)C(=O)N([C@H](C)CO)C[C@@H](C)[C@H](CN(C)CC2CCCCC2)OCCCC[C@@H](C)O3)cc1	11.9	.	0.0	.	4.9	.
C[C@@H]1CCCCO[C@@H](CN(C)C(=O)c2ccncc2)[C@H](C)CN([C@@H](C)CO)C(=O)c2cc(NS(=O)(=O)c3cccs3)ccc2O1	-3.0	.	-0.1	.	-4.8	3.1
COc1ccc(CN(C)C[C@@H]2OCCCC[C@@H](C)Oc3ccc(NC(=O)Nc4cccc5ccccc45)cc3C(=O)N([C@H](C)CO)C[C@H]2C)cc1	.	.	-0.1	.	66.9*	.
Cc1ccc2nc(-c3cc(N)cc(N)c3)oc2c1	.	60.2*	.	62.5*	.	-14.1
O=C(NC1CCC1)[C@@H]1[C@@H](CO)[C@@H]2Cn3c(ccc(C4=CCCC4)c3=O)[C@H]1N2CC1CC1	-11.0	.	0.3	.	4.6	.
COc1ccc(C#Cc2ccc3c(c2)O[C@@H](CN(C)C(C)=O)[C@@H](C)CN([C@H](C)CO)S3(=O)=O)cc1	-2.8	.	-1.1	.	14.1	-6.7
C=CC[n+]1ccc(/C=C2\C=Cc3cc(C)ccc3N2CC)c2ccccc21	.	50.2*	.	17.7	.	.
CCc1cc(SC#N)cc(C)c1N	-9.5	57.4*	0.1	35.4	-0.1	-1.8
CN1C(=O)c2cc(NC(=O)c3ccc(F)c(F)c3)ccc2OC[C@@H]2O[C@H](CC(=O)N3CCOCC3)CC[C@H]21	2.7	.	0.5	.	-3.6	0.1
O=C(NCCC1=CCCCC1)C1CCN(C(=O)Nc2ccccc2)CC1	.	-3.1	.	110.0*	.	-2.5
